≈ marks a conversion by molar mass, not a printed value.
What follows are molecules tested on Pseudomonas aeruginosa (assay: Antibacterial activity against Pseudomonas aeruginosa 10-18 after 18 to 24 hrs by NCCLS method).
Assay type: functional
Outline: (§1)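 Standard NCCLS (M100-S11) MIC testing against Gram-positive and Gram-negative strains. Plates were incubated at 35 °C for 18–24 h. The MIC was read as the lowest concentration giving complete inhibition of visible bacterial growth.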

Structure (SMILES) | MIC
O=C(O)c1cn(C2CC2)c2cc(N3CCN(Cc4ccc5c(c4)OCO5)CC3)c(F)cc2c1=O | 8 µg/mL (≈ 17.2 µM)

Each molecule was assayed on Enterococcus faecium (assay: Antibacterial activity against Enterococcus faecium 10-9 after 18 to 24 hrs by NCCLS method).
Assay type: functional
Outline: as §1

Structure (SMILES) | MIC
O=C(O)c1cn(C2CC2)c2cc(N3CCN(Cc4ccc5c(c4)OCO5)CC3)c(F)cc2c1=O | 8 µg/mL (≈ 17.2 µM)

Each molecule was assayed on Escherichia coli (assay: Antibacterial activity against Escherichia coli ATCC 25922 after 18 to 24 hrs by NCCLS method).
Assay type: functional
Outline: as §1

Structure (SMILES) | MIC
O=C(O)c1cn(C2CC2)c2cc(N3CCN(Cc4ccc5c(c4)OCO5)CC3)c(F)cc2c1=O | 0.25 µg/mL (≈ 0.537 µM)

The molecules below were run on Staphylococcus aureus (assay: Antibacterial activity against methicillin-resistant Staphylococcus aureus 10-15 after 18 to 24 hrs by NCCLS method).
Assay type: functional
Outline: (§2)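 Incubated at 35 °C for 18–24 h under NCCLS (M100-S11) standards. MIC was read as the lowest concentration giving complete inhibition of visible bacterial growth.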

Structure (SMILES) | MIC
O=C(O)c1cn(C2CC2)c2cc(N3CCN(Cc4ccc5c(c4)OCO5)CC3)c(F)cc2c1=O | 16 µg/mL (≈ 34.4 µM)

Each molecule was assayed on Escherichia coli (assay: Antibacterial activity against extended spectrum beta-lactamases producing Escherichia coli 10-2 after 18 to 24 hrs by NCCLS method).
Assay type: functional
Outline: as §1

Structure (SMILES) | MIC
O=C(O)c1cn(C2CC2)c2cc(N3CCN(Cc4ccc5c(c4)OCO5)CC3)c(F)cc2c1=O | > 128 µg/mL

These molecules were tested on Streptococcus pneumoniae (assay: Antibacterial activity against Streptococcus pneumoniae 10-1 after 18 to 24 hrs by NCCLS method).
Assay type: functional
Outline: as §1

Structure (SMILES) | MIC
O=C(O)c1cn(C2CC2)c2cc(N3CCN(Cc4ccc5c(c4)OCO5)CC3)c(F)cc2c1=O | 8 µg/mL (≈ 17.2 µM)

Each molecule was assayed on Staphylococcus epidermidis (assay: Antibacterial activity against methicillin-sensitive Staphylococcus epidermidis 10-11 after 18 to 24 hrs by NCCLS method).
Assay type: functional
Outline: as §1

Structure (SMILES) | MIC
O=C(O)c1cn(C2CC2)c2cc(N3CCN(Cc4ccc5c(c4)OCO5)CC3)c(F)cc2c1=O | 2 µg/mL (≈ 4.3 µM)

What follows are molecules tested on Klebsiella pneumoniae (assay: Antibacterial activity against Klebsiella pneumoniae 10-4 after 18 to 24 hrs by NCCLS method).
Assay type: functional
Outline: as §1

Structure (SMILES) | MIC
O=C(O)c1cn(C2CC2)c2cc(N3CCN(Cc4ccc5c(c4)OCO5)CC3)c(F)cc2c1=O | > 128 µg/mL

The molecules below were run on Staphylococcus epidermidis (assay: Antibacterial activity against methicillin-resistant Staphylococcus epidermidis 10-13 after 18 to 24 hrs by NCCLS method).
Assay type: functional
Outline: as §2

Structure (SMILES) | MIC
O=C(O)c1cn(C2CC2)c2cc(N3CCN(Cc4ccc5c(c4)OCO5)CC3)c(F)cc2c1=O | 16 µg/mL (≈ 34.4 µM)

What follows are molecules tested on Pseudomonas aeruginosa (assay: Antibacterial activity against Pseudomonas aeruginosa 10-12 after 18 to 24 hrs by NCCLS method).
Assay type: functional
Outline: as §1

Structure (SMILES) | MIC
O=C(O)c1cn(C2CC2)c2cc(N3CCN(Cc4ccc5c(c4)OCO5)CC3)c(F)cc2c1=O | 32 µg/mL (≈ 68.7 µM)

These molecules were tested on Enterococcus faecalis (assay: Antibacterial activity against Enterococcus faecalis 10-7 after 18 to 24 hrs by NCCLS method).
Assay type: functional
Outline: as §1

Structure (SMILES) | MIC
O=C(O)c1cn(C2CC2)c2cc(N3CCN(Cc4ccc5c(c4)OCO5)CC3)c(F)cc2c1=O | 16 µg/mL (≈ 34.4 µM)

These molecules were tested on Klebsiella pneumoniae (assay: Antibacterial activity against Klebsiella pneumoniae 10-3 after 18 to 24 hrs by NCCLS method).
Assay type: functional
Outline: as §1

Structure (SMILES) | MIC
O=C(O)c1cn(C2CC2)c2cc(N3CCN(Cc4ccc5c(c4)OCO5)CC3)c(F)cc2c1=O | 8 µg/mL (≈ 17.2 µM)

These molecules were tested on Streptococcus pneumoniae (assay: Antibacterial activity against Streptococcus pneumoniae 10-6 after 18 to 24 hrs by NCCLS method).
Assay type: functional
Outline: as §1

Structure (SMILES) | MIC
O=C(O)c1cn(C2CC2)c2cc(N3CCN(Cc4ccc5c(c4)OCO5)CC3)c(F)cc2c1=O | 16 µg/mL (≈ 34.4 µM)

What follows are molecules tested on Escherichia coli (assay: Antibacterial activity against Escherichia coli 10-1 after 18 to 24 hrs by NCCLS method).
Assay type: functional
Outline: as §1

Structure (SMILES) | MIC
O=C(O)c1cn(C2CC2)c2cc(N3CCN(Cc4ccc5c(c4)OCO5)CC3)c(F)cc2c1=O | > 128 µg/mL

These molecules were tested on Pseudomonas aeruginosa (assay: Antibacterial activity against Pseudomonas aeruginosa 10-5 after 18 to 24 hrs by NCCLS method).
Assay type: functional
Outline: as §1

Structure (SMILES) | MIC
O=C(O)c1cn(C2CC2)c2cc(N3CCN(Cc4ccc5c(c4)OCO5)CC3)c(F)cc2c1=O | 16 µg/mL (≈ 34.4 µM)

These molecules were tested on Klebsiella pneumoniae (assay: Antibacterial activity against Klebsiella pneumoniae 10-2 after 18 to 24 hrs by NCCLS method).
Assay type: functional
Outline: as §1

Structure (SMILES) | MIC
O=C(O)c1cn(C2CC2)c2cc(N3CCN(Cc4ccc5c(c4)OCO5)CC3)c(F)cc2c1=O | 64 µg/mL (≈ 137 µM)

The molecules below were run on Escherichia coli (assay: Antibacterial activity against Escherichia coli 10-3 after 18 to 24 hrs by NCCLS method).
Assay type: functional
Outline: as §1

Structure (SMILES) | MIC
O=C(O)c1cn(C2CC2)c2cc(N3CCN(Cc4ccc5c(c4)OCO5)CC3)c(F)cc2c1=O | 16 µg/mL (≈ 34.4 µM)

The molecules below were run on Pseudomonas aeruginosa (assay: Antibacterial activity against Pseudomonas aeruginosa 10-15 after 18 to 24 hrs by NCCLS method).
Assay type: functional
Outline: as §1

Structure (SMILES) | MIC
O=C(O)c1cn(C2CC2)c2cc(N3CCN(Cc4ccc5c(c4)OCO5)CC3)c(F)cc2c1=O | 16 µg/mL (≈ 34.4 µM)

What follows are molecules tested on Enterococcus faecalis (assay: Antibacterial activity against Enterococcus faecalis 10-6 after 18 to 24 hrs by NCCLS method).
Assay type: functional
Outline: as §1

Structure (SMILES) | MIC
O=C(O)c1cn(C2CC2)c2cc(N3CCN(Cc4ccc5c(c4)OCO5)CC3)c(F)cc2c1=O | 32 µg/mL (≈ 68.7 µM)
